A selection: hits, their analogues and other compounds. The true share with any hit is near 1.8%.
CHRM5 agonist: CHRM5 agonism in calcium assay. 0.19% of 360,000 active. P08912. CHO-K1 hM5 cells, Fluo-8 calcium fluorescence; 0% DMSO wells, 100% maximal acetylcholine response. AID 624037. activation, % at 3 µM;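 active = activation above the run's mean over test compounds plus 3 SD, cut at about 23% in these data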;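 also: signal is peak over basal fluorescence ratio across the kinetic read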
Target sequence (P08912 whole entry, looked up): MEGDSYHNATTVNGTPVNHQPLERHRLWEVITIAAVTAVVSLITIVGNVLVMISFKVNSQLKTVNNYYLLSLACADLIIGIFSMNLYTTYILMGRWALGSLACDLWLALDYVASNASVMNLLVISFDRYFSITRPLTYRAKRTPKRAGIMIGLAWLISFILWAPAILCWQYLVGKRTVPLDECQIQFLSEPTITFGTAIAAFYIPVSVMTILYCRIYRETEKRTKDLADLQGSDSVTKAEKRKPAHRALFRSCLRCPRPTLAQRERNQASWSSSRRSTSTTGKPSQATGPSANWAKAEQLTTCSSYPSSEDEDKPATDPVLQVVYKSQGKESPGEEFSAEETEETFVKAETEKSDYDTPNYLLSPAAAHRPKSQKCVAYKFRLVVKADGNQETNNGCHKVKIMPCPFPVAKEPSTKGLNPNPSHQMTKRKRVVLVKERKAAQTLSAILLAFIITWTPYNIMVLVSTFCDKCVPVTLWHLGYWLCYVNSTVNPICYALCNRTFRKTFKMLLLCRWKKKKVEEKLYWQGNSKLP
CHRM5 antagonist: antagonists of human muscarinic M5 receptor (CHRM5). P08912. CHO-hM5 cells, Fluo-8 calcium fluorescence, ACh EC80. 0.59% of 360,000 active. inhibition, % at 3 µM;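 active = inhibition above a per-plate cutoff, the mean of that plate's test compounds plus 3 SD, cut at about 27% in these data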
M4 PAM: CHRM4 positive allosteric modulation; P08173; CHO-K1 hM4/Gqi5, Fluo-8 calcium fluorescence, ACh EC20; 0% = ACh EC20, 100% = maximal ACh; activation, % at 3 µM; 0.4% of 360,000 active;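 active = activation above its plate's cutoff, the mean activation of sample wells plus 3 SD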
M4 antag: antagonists of human muscarinic M4 receptor (CHRM4); 0.73% of 360,000 active; CHO-hM4 cells, ACh EC80, Fluo-8 calcium fluorescence; P08173; AID 624125; inhibition, % at 3 µM;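 active = inhibition above its plate's cutoff, the mean inhibition of sample wells plus 3 SD, cut at about 27% in these data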
CHRM5 PAM: potentiates acetylcholine response at human M5 receptor. P08912. CHO-K1 hM5, Fluo-8 calcium, ACh EC20 PAM; 0% = ACh EC20, 100% = ACh EC100. activation, % at 3 µM. 0.3% of 360,000 active;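 active = activation above the run cutoff, the mean activation of all test compounds plus 3 SD, cut at about 18% in these data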
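Assay system – human M5 receptor in CHO-K1 cells · Read-out – % activation, ACh-normalized · Technique – Fluo-8 calcium fluorescence · Dosing – single-point, 3 µM nominal · Incubation – Fluo-8 loading 80 min at 37 °C plus 30 min room temperature · Repeats – singlicate, one well per test compound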
M4 ag: CHRM4 agonism in calcium assay; P08173; CHO-K1 hM4/Gqi5, Fluo-8 calcium fluorescence; vehicle 0%, full acetylcholine response 100%; activation, % at 3 µM; 0.14% of 360,000 active; AID 624127;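 active = activation above the run mean over all test wells plus 3 SD, cut at about 32% in these data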;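 also: peak over basal fluorescence ratio per well then scaled between controls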
Large screens that a line does not name were inactive.

Cc1ccc(SC(=O)c2c(C)noc2-c2cc(C)on2)cc1	none
O=C(CCNC(=O)c1ccccc1Cl)Nc1ccc(S(=O)(=O)N2CCOCC2)cc1	none
CC(C)CNCC(=O)N1c2ccccc2Sc2ccccc21	CHRM5 antagonist 74, M4 antag 52
CC(Oc1ccccc1)C(=O)N1CCC2(CC1)CC(=O)c1ccccc1O2 (stereo not given)	none
Cc1cc(Cl)cc(Cl)c1OCCN1CCCC1	CHRM5 PAM 24
O=C(c1cccs1)N1CCN=C1SCc1cccnc1	CHRM5 PAM 19.7
COc1ccc(NC(=O)COc2ccc(N(C)S(=O)(=O)c3ccc(Cl)cc3)cc2)cc1OC	CHRM5 antagonist 29.1
CCOCCCNC(=O)CN1C(=O)c2ccccc2Sc2ncccc21	none
Nc1ccc(O)c(-c2nc3ccccc3s2)c1	none
Cn1nc(C(=O)NCCN2CCOCC2)c2ccccc2c1=O	none
C/C(=N\NC(=O)c1cccc(C)c1)c1ccc(N2CCOCC2)cc1	CHRM5 PAM 18.5
C[N+]1(C)CC[C@H](OC(=O)[C@@](O)(c2ccccc2)C2CCCC2)C1	CHRM5 antagonist 99, M4 antag 99
O=C(CN1CCCCC1)N1CCCc2ccccc21	none
COC(=O)C1CCN(Cc2ccc(C)cc2)CC1	none
CCOc1ccccc1NC(=O)Nc1ccc2c(c1)CCC2	M4 PAM 19.9
CC(Oc1ccc(Cl)cc1)C(=O)Nc1cccc(S(=O)(=O)N2CCCC2)c1 (stereo not given)	none
Cc1ccc(-n2c(C)cc(/C=C3\NC(=O)NC3=O)c2C)c(C)c1	M4 antag 35
O=C(CSCc1ccc(C(=O)O)cc1)Nc1ccccc1	none
Cc1c(CCOC(=O)C23CC4CC(CC(C)(C4)C2)C3)sc[n+]1Cc1ccccc1	CHRM5 antagonist 98.4, M4 antag 69.2
Cc1ccsc1C(=O)N1CCN(S(=O)(=O)c2cccs2)CC1	none
COc1cc(C#Cc2c(-c3cncn3C)n(C)c3ccc(-c4cnc(N5CCOCC5)nc4)cc23)cc(OC)c1	none
C[C@@H]1CN([C@H](C)CO)C(=O)c2cc(Br)cnc2O[C@@H]1CN(C)C(=O)CC1CC1	none
CC1=CC(C)(C)N(C(=O)c2ccccc2)c2ccccc21	none
COc1ccc2[nH]c(C(=O)Nc3ccc4c(c3)OCO4)cc2c1	none
COc1ccc(Cl)cc1C(=O)Nc1ccc(OCC(=O)N2CCOCC2)cc1	CHRM5 PAM 18
O=C(Nc1cc(S(=O)(=O)N2CCOCC2)ccc1N1CCCC1)c1cccnc1Cl	M4 antag 27.7
COc1ccc(NS(=O)(=O)c2ccc(O)c(NC(=O)c3ccc(S(=O)(=O)N4CCCC4)cc3)c2)cc1	none
CCOC(=O)N1CCN(CC(=O)N2c3ccccc3Sc3ccccc32)CC1	none
CC(C)C(NC(=O)c1c(F)cccc1F)C(=O)NCc1ccc(S(=O)(=O)N2CCOCC2)cc1 (stereo not given)	none
CCCCN1C(=O)C(CC(=O)NCC2CCCCC2)CC(C(=O)N2CCCCCC2)=C1C (stereo not given)	none
CCOC(=O)C1(C)CCN1C(=O)c1cccs1 (stereo not given)	none
CC1CCN(CCc2nc3cc(NC(=O)C(C)C)ccc3n2C)CC1	CHRM5 antagonist 69, M4 antag 58
O=C(CN1CCOCC1)N1c2ccccc2Sc2ccc(Cl)cc21	none
Cc1ccc(NC(=O)c2cnccn2)cc1S(=O)(=O)N1CCCCCC1	CHRM5 antagonist 28
CCCCCc1c(-c2ccc(Cl)cc2)ncn1CCc1ccccc1OC	none
NC(=O)c1ccsc1NC(=O)c1cccs1	none
C=CCC1(CC=C)CCCN1C(=O)c1cc(COc2ccc(F)c(F)c2)on1	none
COc1ccc(NC(=O)N(C)C[C@H]2OCCCC[C@H](C)Oc3ccc(NC(=O)Nc4ccc5c(c4)OCO5)cc3C(=O)N([C@@H](C)CO)C[C@@H]2C)cc1	none
CC(=O)Nc1ccc(S(=O)(=O)N2CCC(C(=O)NCCC(=O)Nc3ccccc3)CC2)cc1	CHRM5 PAM 20
CN(C(=O)CCN1C(=O)/C(=C/c2ccccc2)SC1=S)C1CCS(=O)(=O)C1 (stereo not given)	CHRM5 PAM 30.5
O=c1c2ccccc2nc2n1CCN2Cc1ccc(Cl)cc1	CHRM5 antagonist 29
Cc1ccccc1C(=O)NNC(=S)NC(=O)c1ccc(Cl)cc1Cl	CHRM5 agonist 53.0, M4 ag 84.0
CCc1nc2ccc(C(=O)N3CCN(C)CC3)cn2c1N(C)CCCc1ccccc1	none
N#Cc1cc(C(=O)c2ccccc2O)cn(-c2nccs2)c1=O	CHRM5 agonist 68.0, CHRM5 antagonist 28.3, M4 antag 36.3, M4 ag 70.8
COc1cc(/C=C2\SC(=O)N(c3ccc(Cl)cc3)C2=O)cc([N+](=O)[O-])c1O	none
CCc1ccc(OCC(=O)O/N=C(\N)Cc2ccc([N+](=O)[O-])cc2)cc1	none
O=c1ccc2c(-c3ccccc3)c3ccc(O)cc3oc-2c1	CHRM5 agonist 797.0, CHRM5 antagonist 85.7, M4 antag 85.7, M4 ag active
CCCCCc1ccc(OCCC[n+]2ccccc2)c(CCCCC)c1	CHRM5 antagonist 32, M4 antag 32
CN1/C(=C\C(=O)c2ccco2)C(C)(C)c2ccccc21	CHRM5 antagonist 44, M4 antag 37
O=C(COc1ccc2ccccc2c1Br)Nc1ccncc1	CHRM5 antagonist 29
Cc1cccn2c(=O)c(C=O)c(N3CCCCC3)nc12	CHRM5 PAM 20
COc1ccc(-c2cc(C(=O)N3CCN(c4ccccc4O)CC3)c3ccccc3n2)cc1OC	CHRM5 antagonist 28
O=C(CSc1nnc2c(n1)[nH]c1ccccc12)OCc1ccccc1	none
O=C(CSc1nnc(Nc2ccccc2)s1)NCC1CCCO1 (stereo not given)	none
CCOC(=O)Cn1c(=O)oc2cc(S(=O)(=O)NCCc3ccc(C)cc3)ccc21	none
CC(=O)c1ccc(NC(=O)CCc2ccc(C)o2)cc1	none
N#Cc1cc(C(=O)c2cc(F)ccc2O)cn(-c2nccs2)c1=O	CHRM5 agonist 61.7, CHRM5 antagonist 29.4, M4 ag 96.5
Cn1nc(C(=O)Nc2cccnc2)c2ccccc2c1=O	none
Cc1cc(C)nc(Nc2ncc(O)n2-c2ccccc2)n1	none
COc1ccc(C(=O)n2nc(C#N)c(C#N)c2N)cc1	none
C=CCOc1cccc(C(=O)/C=C2/C(=O)Nc3ccccc32)c1	none
CCOC(=O)C(=O)c1cn(C2OCC(OC(C)=O)C(OC(C)=O)C2OC(C)=O)c2ccccc12 (stereo not given)	M4 PAM 22
